Experimental data taken from ChEMBL document CHEMBL1126124, “3-Phenyl-4-hydroxyquinolin-2(1H)-ones: potent and selective antagonists at the strychnine-insensitive glycine site on the N-methyl-D-aspartate receptor complex” (J Med Chem, 1992).
pIC50, pKi: −log10 of the molar value.

How the values were obtained:
Glutamate NMDA receptor [1] = assay: Ability to displace strychnine-insensitive [3H]glycine binding to N-methyl-D-aspartate glutamate receptor of rat cortical membranes.
Outline: (§1)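 Rat cortical membranes were prepared by a freeze/thaw Triton extraction. Incubation used [³H]glycine with 25 μg membrane fragments on ice for 1 h, ended by rapid filtration through GF/B filters. Nonspecific binding was defined with 100 μM D-serine.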

Glutamate NMDA receptor [2] = assay: Inhibition of [3H]MK-801 binding to a N-methyl-D-aspartate glutamate receptor in glycine-sensitive rat cortical membranes.; assay type: cell membranes, Membrane
Outline: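 Well-washed rat cortical membranes were given an added freeze/thaw step. [³H]MK-801 (2.5 nM) binding was run with 1 μM glutamate and 0.2 μM glycine for 2 h at 27 °C, then stopped by filtration. Nonspecific binding was defined with 0.5 μM MK-801. Values are IC50.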

[3] = target: T1, Glutamate receptor ionotropic, NMDA 1 (Rattus norvegicus, UniProt P35439); assay: Inhibition of [3H]-MK-801 binding to a N-methyl-D-aspartic acid(NMDA) receptor in glycine-sensitive rat cortical membranes.; assay type: cell membranes, Membrane
[4] = target: T1, Glutamate receptor ionotropic, NMDA 1; assay: Ability to displace strychnine-insensitive [3H]glycine binding to rat cortical membranes.; outline: as §1

Structure (SMILES) | pKi (Glutamate NMDA receptor [1]) | pIC50 (Glutamate NMDA receptor [2]) | pIC50 [3] | pKi [4]
Oc1ccc(-c2c(O)nc3cc(Cl)cc(Cl)c3c2O)cc1 | 7.89 | 6.96 |  | 
O=c1[nH]c2ccccc2c(O)c1-c1ccccc1 |  |  | 5.14 | 
Oc1nc2cc(Cl)cc(Cl)c2c(O)c1-c1ccccc1 | 7.24 | 6.66 |  | 
O=C(O)c1cc(O)c2c(Cl)cc(Cl)cc2n1 |  |  | 6.07 | 7.40
O=c1[nH]c2cc(Cl)cc(Cl)c2c(O)c1-c1ccc([N+](=O)[O-])cc1 |  |  |  | 6.07
Nc1ccc(-c2c(O)nc3cc(Cl)cc(Cl)c3c2O)cc1 |  |  | 6.68 | 7.74
COc1ccc(-c2c(O)nc3cc(Cl)cc(Cl)c3c2O)cc1 | 7.17 | 5.91 |  | 
Cc1ccc(-c2c(O)nc3cc(Cl)cc(Cl)c3c2O)cc1 |  |  | 6.26 | 6.52
